As a reminder, the inhibition in vivo is the share of the control response that was lost under treatment.

Data set [1] has as its system RAW264.7. Kind of data set: Cytotoxicity against mouse RAW264.7 cells assessed as reduction in cell viability at 50 ug/ml after 24 hrs by MTT assay. The data set is classed as cell-based. Particulars: raw264.7, 24 h. (In general: Tetrazolium dyes change colour on reduction, which living cells bring about.)
Data set [2] deals with RAW264.7. Kind of data set: Cytotoxicity against mouse RAW264.7 cells assessed as reduction in cell viability at 50 ug/ml preincubated for 24 hrs followed by LPS induction measured after 18 hrs by MTT assay. Particulars: raw264.7, 18 h. The data set is classed as cell-based.
In data set [3] the test system is RAW264.7. Kind of data set: Antiinflammatory activity against mouse RAW264.7 cells assessed as LPS-stimulated IL6 release at 12.5 ug/ml after 24 hrs by ELISA relative to LPS-treated control. The data set is classed as functional. The procedure, abridged: (§1)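 Mouse RAW 264.7 macrophages were stimulated with LPS in the presence of compound, tested at […]. TNF-α and IL-6 were measured in the culture supernatants by ELISA. Cytokine content is expressed as fold of the control group, with control set at 100%. Values are mean ± S.D. of triplicate experiments.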
(An ELISA detects its analyte on a solid surface through an enzyme-linked reagent.)

Data set [4] deals with RAW264.7. Kind of data set: Antiinflammatory activity against mouse RAW264.7 cells assessed as LPS-stimulated TNFalpa release at 50 ug/ml after 24 hrs by ELISA relative to LPS-treated control. The data set is classed as functional. The procedure, abridged: as §1
Data set [5] has as its system Mus musculus. Put plainly: Antiinflammatory activity in Kunming mouse assessed as inhibition of xylene-induced ear edema at 12.5 mg/kg, ip pretreated for 30 mins followed by xylene challenge measured after 30 mins relative to control. The data set is classed as functional. The procedure, abridged: (§2)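 Xylene-induced ear edema in mice. Compounds were given i.p. at 12.5, 25 or 50 mg/kg. Ibuprofen and indomethacin at 50 mg/kg served as reference drugs. Ear edema weight (mg) is reported as mean ± S.D., and percent inhibition is calculated against the untreated control group.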

For data set [6], the system named is Mus musculus. Put plainly: Antiinflammatory activity in Kunming mouse assessed as inhibition of xylene-induced ear edema at 25 mg/kg, ip pretreated for 30 mins followed by xylene challenge measured after 30 mins relative to control. The data set is classed as functional. The procedure, abridged: as §2
For data set [7], the target named is MAP kinase p38 (Mus musculus) (UniProt P47811+O08911+Q9WUI1+Q9Z1B7). Kind of data set: Inhibition of p38 phosphorylation in mouse RAW264.7 cells incubated for 24 hrs followed by LPS-stimulation measured after 24 hrs by Western blot method. The data set is classed as cell-based. The procedure, abridged: (§3)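 MAPK protein levels were determined by western blot in LPS-stimulated mouse RAW 264.7 cells. Data are means ± SD, compared with the control and LPS groups.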
Background: Immunoblotting shows a protein as a band on a membrane.

For data set [8], the system named is RAW264.7. Put plainly: Antiinflammatory activity against mouse RAW264.7 cells assessed as LPS-stimulated IL6 release at 50 ug/ml after 24 hrs by ELISA relative to LPS-treated control. The data set is classed as functional. The procedure, abridged:
as §1

The subject of data set [9] is RAW264.7. Kind of data set: Antiinflammatory activity against mouse RAW264.7 cells assessed as LPS-stimulated IL6 release at 25 ug/ml after 24 hrs by ELISA relative to LPS-treated control. The data set is classed as functional. The procedure, abridged:
as §1

The species named for data set [10] is Mus musculus. Kind of data set: Inhibition of LPS-induced NFkappaB activation in mouse RAW264.7 cells assessed as reduction p65 phosphorylation at 12.5 to 50 ug/ml preincubated for 24 hrs followed by LPS-stimulation measured after 24 hrs by Western blot method. The data set is classed as cell-based. The procedure, abridged:
(§4)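 NF-κB activation in LPS-stimulated RAW 264.7 cells was assessed by western blot of phosphorylated p65 and IκB levels. Data are means ± SD, compared with the control and LPS groups.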

Data set [11] has as its system RAW264.7. Kind of data set: Antiinflammatory activity against mouse RAW264.7 cells assessed as decrease in LPS-stimulated TNFalpa release after 24 hrs by ELISA. The data set is classed as functional, cell-based. The procedure, abridged: as §1
The target of data set [12] is T1, Prostaglandin G/H synthase 2 (Homo sapiens) (UniProt P35354).
T1 sequence (whole entry): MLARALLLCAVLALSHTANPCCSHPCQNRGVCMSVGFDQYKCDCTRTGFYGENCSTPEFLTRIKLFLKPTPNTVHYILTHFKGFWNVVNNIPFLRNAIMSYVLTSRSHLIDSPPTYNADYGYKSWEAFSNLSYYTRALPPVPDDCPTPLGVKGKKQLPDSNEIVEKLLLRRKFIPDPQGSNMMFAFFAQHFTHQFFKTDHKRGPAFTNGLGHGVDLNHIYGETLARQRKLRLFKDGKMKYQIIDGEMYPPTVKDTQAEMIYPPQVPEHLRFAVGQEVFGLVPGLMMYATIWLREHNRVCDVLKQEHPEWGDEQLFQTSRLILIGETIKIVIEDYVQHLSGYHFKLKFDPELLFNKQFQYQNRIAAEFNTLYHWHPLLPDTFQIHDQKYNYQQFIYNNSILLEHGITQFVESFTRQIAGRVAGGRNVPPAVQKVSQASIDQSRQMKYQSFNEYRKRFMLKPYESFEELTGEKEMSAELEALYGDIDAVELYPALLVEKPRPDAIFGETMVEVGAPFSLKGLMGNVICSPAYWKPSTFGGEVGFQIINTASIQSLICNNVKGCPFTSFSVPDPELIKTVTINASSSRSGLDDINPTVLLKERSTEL
Kind of data set: Inhibition of COX-2 (unknown origin) assessed as protein/GADPH ratio at 50 ug/ml relative to control. Set-up: scale not given: the % may be the effect or the level left.

The species entered for data set [13] is Mus musculus. Put plainly: Inhibition of NFkappaB in mouse RAW264.7 cells assessed as decrease in LPS-induced degradation of IkappaB preincubated for 24 hrs followed by LPS-stimulation measured after 24 hrs by Western blot method. The data set is classed as cell-based. The procedure, abridged: as §4
The target of data set [14] is Mitogen-activated protein kinase 3 (Mus musculus) (UniProt Q63844). Put plainly: Inhibition of ERK phosphorylation in mouse RAW264.7 cells incubated for 24 hrs followed by LPS-stimulation measured after 24 hrs by Western blot method. The data set is classed as cell-based. The procedure, abridged: as §3
In data set [15] the test system is RAW264.7. Kind of data set: Antiinflammatory activity against mouse RAW264.7 cells assessed as decrease in LPS-stimulated IL-6 release after 24 hrs by ELISA. The data set is classed as functional, cell-based. The procedure, abridged:
as §1

The subject of data set [16] is Mus musculus. Put plainly: Antiinflammatory activity in Kunming mouse assessed as inhibition of xylene-induced ear edema at 50 mg/kg, ip pretreated for 30 mins followed by xylene challenge measured after 30 mins relative to control. The data set is classed as functional. The procedure, abridged:
as §2

Mitogen-activated protein kinase 3 (Mus musculus), sequence (Q63844 whole entry): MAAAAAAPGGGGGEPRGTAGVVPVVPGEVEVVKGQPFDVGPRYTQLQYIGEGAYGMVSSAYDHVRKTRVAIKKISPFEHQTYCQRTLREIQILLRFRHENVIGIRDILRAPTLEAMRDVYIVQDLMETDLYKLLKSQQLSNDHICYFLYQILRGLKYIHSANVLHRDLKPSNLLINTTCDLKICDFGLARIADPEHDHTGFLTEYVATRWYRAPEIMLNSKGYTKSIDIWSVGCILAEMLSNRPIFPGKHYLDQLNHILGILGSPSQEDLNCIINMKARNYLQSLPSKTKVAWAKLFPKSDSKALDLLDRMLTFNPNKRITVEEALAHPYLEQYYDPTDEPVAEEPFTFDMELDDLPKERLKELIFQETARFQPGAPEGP

Regarding `Clc1ccc(Cn2c3cccc4cccc(c43)n3cnnc23)cc1`, the Activity result with RAW264.7 [1] is listed as “Toxic”.
On to `Clc1ccccc1Cn1c2cccc3cccc(c32)n2cnnc12`, for which the Activity entry with RAW264.7 [2] and in the data set on RAW264.7 [1] was “Non-Toxic” each time.
As for `Clc1cccc(Cl)c1Cn1c2cccc3cccc(c32)n2cnnc12`, the Activity result in the data set on RAW264.7 [2] and in the data set on RAW264.7 [1] was “Non-Toxic” in each case.
For `CCCCn1c2cccc3cccc(c32)n2cnnc12`, the Activity result in the data set with RAW264.7 [2] and in the data set with RAW264.7 [1] was “Toxic” in each case.
In the case of `CCCCCCCCn1c2cccc3cccc(c32)n2cnnc12`, the Activity entry in the data set on RAW264.7 [2] and in the data set with RAW264.7 [1] was “Toxic” throughout.
In the case of `Fc1cccc(Cn2c3cccc4cccc(c43)n3cnnc23)c1`, the Activity result in the data set with RAW264.7 [2] and in the data set with RAW264.7 [1] was “Non-Toxic” each time.
As for `CCCCCCCCCn1c2cccc3cccc(c32)n2cnnc12`, in the data set with RAW264.7 [1], the Activity entry is “Toxic”.
With `Clc1cccc(Cn2c3cccc4cccc(c43)n3cnnc23)c1`, the Activity result in the data set on RAW264.7 [2] and in the data set with RAW264.7 [1] was “Toxic” in each case.
In the case of `CCCCCCCCCCn1c2cccc3cccc(c32)n2cnnc12`, the Activity result in the data set on RAW264.7 [1] is reported as “Toxic”.
On to `Clc1ccc(Cn2c3cccc4cccc(c43)n3cnnc23)c(Cl)c1`, for which the Activity result in the data set on RAW264.7 [2] and in the data set with RAW264.7 [1] was “Non-Toxic” each time.
As for `Fc1ccccc1Cn1c2cccc3cccc(c32)n2cnnc12`, the Activity in the data set on RAW264.7 [3] is listed as 71.8%; in the data set on RAW264.7 [4], 124.87%; in the data set on RAW264.7 [8], 47.21%; in the data set on RAW264.7 [2] it was “Non-Toxic”; in the data set on RAW264.7 [9], 68.23%; with RAW264.7 [1] it was “Non-Toxic”. In addition, the Activity entry in the data set on RAW264.7 [11] is “Dose-dependent effect”; in [12], 45.2%; with RAW264.7 [15] it was “Dose-dependent effect”. Besides, the inhibition in vivo at 12.5 mg/kg in the data set on Mus musculus [5] amounted to 17.2%. The inhibition in vivo at 25 mg/kg with Mus musculus [6] was 35%. In addition, the inhibition entry (in data set [7]; in the data set filed under Mus musculus [10]; in the data set listed under Mus musculus [13]; in data set [14]) was “Dose-dependent effect” each time. Further, the inhibition in vivo at 50 mg/kg with Mus musculus [16] was 49.3%.
Take `FC(F)(F)c1ccc(Cn2c3cccc4cccc(c43)n3cnnc23)cc1`: the Activity entry in the data set on RAW264.7 [1] is “Toxic”.
On to `CCCCCn1c2cccc3cccc(c32)n2cnnc12`, for which, in the data set on RAW264.7 [2], the Activity result was “Non-Toxic”.
Turning to `c1ccc(Cn2c3cccc4cccc(c43)n3cnnc23)cc1`, the Activity entry with RAW264.7 [2] and with RAW264.7 [1] was “Non-Toxic” each time.
As to `Fc1ccc(Cn2c3cccc4cccc(c43)n3cnnc23)cc1`, the Activity result in the data set with RAW264.7 [2] and in the data set on RAW264.7 [1] was “Non-Toxic” in each case.
For the compound `Cc1cccc(Cn2c3cccc4cccc(c43)n3cnnc23)c1`, the Activity was 146.24% in the data set on RAW264.7 [4]; “Non-Toxic” in the data set on RAW264.7 [2]; “Non-Toxic” in the data set with RAW264.7 [1]; “Dose-dependent effect” with RAW264.7 [11]; “Dose-dependent effect” in the data set on RAW264.7 [15]. Besides, the inhibition in vivo at 12.5 mg/kg in the data set on Mus musculus [5] was 15.7%. Further, the inhibition in vivo at 25 mg/kg in the data set with Mus musculus [6] amounted to 29.8%. Also, the inhibition in vivo at 50 mg/kg in the data set on Mus musculus [16] worked out at 42.9%.
As for `CC(C)Cc1ccc(C(C)C(=O)O)cc1` (configuration not stated) [IBUPROFEN], the inhibition in vivo at 50 mg/kg with Mus musculus [16] was 28.1%.
`CCCn1c2cccc3cccc(c32)n2cnnc12`: the Activity entry in the data set on RAW264.7 [1] is “Toxic”.
For the compound `COc1ccc2c(c1)c(CC(=O)O)c(C)n2C(=O)c1ccc(Cl)cc1` [INDOMETHACIN], the inhibition in vivo at 50 mg/kg in the data set with Mus musculus [16] turned out to be 49.4%.
For the compound `Cc1ccc(Cn2c3cccc4cccc(c43)n3cnnc23)cc1`, the Activity result in the data set on RAW264.7 [1] is reported as “Toxic”.
Turning to `CCCCCCn1c2cccc3cccc(c32)n2cnnc12`, in the data set on RAW264.7 [1], the Activity entry was “Toxic”.

These data come from ChEMBL document CHEMBL4043186, “Design, synthesis, anti-inflammatory activity, and molecular docking studies of perimidine derivatives containing triazole” (Bioorg Med Chem Lett, 2017).
